Each structure is given as a SMILES string. Calls of active or inactive are those of the source. The calls are words filed in the database; no cut-off is given here.

Holding throughout (format): cell-based
The target of data set [1] is Retinoid X receptor (Homo sapiens) (UniProt P28702+P48443+P19793). The data set is described as follows: Transactivation of RXR in human HepG2 cells assessed as induction of apoE mRNA expression at 30 uM after 8 hrs by qRT-PCR analysis. The essentials: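 HepG2 cells were treated and ABCA1 or ApoE mRNA levels measured. Results are given as mean fold induction versus 0.1% DMSO vehicle ± SEM, n = 3. Significance was set at p < 0.05, 0.01 or 0.001.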
Sequence of Retinoid X receptor (Homo sapiens) (P19793 whole entry, looked up, one chain of several): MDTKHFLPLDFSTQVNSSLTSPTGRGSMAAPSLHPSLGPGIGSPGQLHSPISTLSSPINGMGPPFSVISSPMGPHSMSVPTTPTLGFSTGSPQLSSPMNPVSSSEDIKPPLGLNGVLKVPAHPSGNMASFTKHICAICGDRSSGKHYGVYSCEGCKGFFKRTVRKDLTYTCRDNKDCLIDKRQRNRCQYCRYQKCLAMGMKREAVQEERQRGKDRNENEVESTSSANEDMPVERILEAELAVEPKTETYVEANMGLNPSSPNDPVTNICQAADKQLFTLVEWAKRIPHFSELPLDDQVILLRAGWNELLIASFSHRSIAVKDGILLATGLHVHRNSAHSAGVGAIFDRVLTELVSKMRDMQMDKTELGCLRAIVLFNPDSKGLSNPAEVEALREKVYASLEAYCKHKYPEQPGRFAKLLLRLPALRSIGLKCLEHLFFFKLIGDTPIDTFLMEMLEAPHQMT
Sequence of Retinoid X receptor (Homo sapiens) (P28702 whole entry, looked up, one chain of several): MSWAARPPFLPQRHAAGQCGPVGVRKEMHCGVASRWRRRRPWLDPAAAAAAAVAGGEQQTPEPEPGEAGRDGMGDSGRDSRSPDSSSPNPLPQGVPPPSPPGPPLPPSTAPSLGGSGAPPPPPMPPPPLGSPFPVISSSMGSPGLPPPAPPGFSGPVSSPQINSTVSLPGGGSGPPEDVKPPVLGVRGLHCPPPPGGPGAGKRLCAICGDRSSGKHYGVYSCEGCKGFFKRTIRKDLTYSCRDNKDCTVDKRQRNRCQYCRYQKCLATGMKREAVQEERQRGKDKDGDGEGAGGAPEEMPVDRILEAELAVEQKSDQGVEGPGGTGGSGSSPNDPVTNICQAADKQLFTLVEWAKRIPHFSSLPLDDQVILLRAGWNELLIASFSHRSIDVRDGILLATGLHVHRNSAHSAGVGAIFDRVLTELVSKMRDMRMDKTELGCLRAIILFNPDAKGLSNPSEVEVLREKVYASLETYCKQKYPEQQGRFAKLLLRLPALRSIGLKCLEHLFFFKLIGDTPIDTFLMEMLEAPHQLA

Data set [2] addresses T1, Nuclear receptor subfamily 1 group I member 2 (Homo sapiens, UniProt O75469).
T1 sequence (O75469 whole entry): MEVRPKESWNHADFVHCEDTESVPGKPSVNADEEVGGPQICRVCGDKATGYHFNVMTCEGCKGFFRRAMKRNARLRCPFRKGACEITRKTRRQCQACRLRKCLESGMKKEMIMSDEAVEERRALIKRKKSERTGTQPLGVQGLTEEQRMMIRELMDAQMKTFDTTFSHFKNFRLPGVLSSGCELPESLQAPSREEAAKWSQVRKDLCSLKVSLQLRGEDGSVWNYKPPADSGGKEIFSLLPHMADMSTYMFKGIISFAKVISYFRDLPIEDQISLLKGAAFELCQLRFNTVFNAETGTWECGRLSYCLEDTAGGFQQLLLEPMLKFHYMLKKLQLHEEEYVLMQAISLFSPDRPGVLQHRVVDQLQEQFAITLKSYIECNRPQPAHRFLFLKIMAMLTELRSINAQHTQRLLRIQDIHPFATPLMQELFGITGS
The data set is described as follows: Transactivation of human Gal4-fused PXR LBD expressed in HEK293T cells at 30 uM after 12 to 14 hrs by dual-glo luciferase assay. The essentials:
(§1)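 Single-concentration selectivity profiling in Gal4-hybrid reporter gene assays in HEK293T cells. Each nuclear receptor construct (RAR, PPAR, LXR, FXR, CAR, VDR, PXR, RXR) was tested at 30 μM.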

The target in data set [3] is T2, Peroxisome proliferator-activated receptor gamma (Homo sapiens) (UniProt P37231).
T2 sequence (whole entry): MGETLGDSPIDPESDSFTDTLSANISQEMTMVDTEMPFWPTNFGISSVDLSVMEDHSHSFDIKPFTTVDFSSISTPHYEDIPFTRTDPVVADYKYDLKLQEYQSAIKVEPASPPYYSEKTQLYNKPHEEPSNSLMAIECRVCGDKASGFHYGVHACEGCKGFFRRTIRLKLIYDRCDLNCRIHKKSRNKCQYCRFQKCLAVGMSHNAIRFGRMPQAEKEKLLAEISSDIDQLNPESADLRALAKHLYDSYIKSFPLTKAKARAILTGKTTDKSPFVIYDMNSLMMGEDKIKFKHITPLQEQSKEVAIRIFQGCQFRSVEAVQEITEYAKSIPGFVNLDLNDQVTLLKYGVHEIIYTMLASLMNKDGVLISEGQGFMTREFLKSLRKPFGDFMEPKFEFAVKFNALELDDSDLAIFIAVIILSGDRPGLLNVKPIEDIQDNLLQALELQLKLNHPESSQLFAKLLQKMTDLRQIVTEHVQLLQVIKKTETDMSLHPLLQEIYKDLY
The data set is described as follows: Transactivation of human Gal4-fused PPARgamma LBD expressed in HEK293T cells at 30 uM after 12 to 14 hrs by dual-glo luciferase assay. The essentials:
as §1

For data set [4], the target named is T3, Peroxisome proliferator-activated receptor alpha (Homo sapiens) (UniProt Q07869).
T3 sequence (whole entry): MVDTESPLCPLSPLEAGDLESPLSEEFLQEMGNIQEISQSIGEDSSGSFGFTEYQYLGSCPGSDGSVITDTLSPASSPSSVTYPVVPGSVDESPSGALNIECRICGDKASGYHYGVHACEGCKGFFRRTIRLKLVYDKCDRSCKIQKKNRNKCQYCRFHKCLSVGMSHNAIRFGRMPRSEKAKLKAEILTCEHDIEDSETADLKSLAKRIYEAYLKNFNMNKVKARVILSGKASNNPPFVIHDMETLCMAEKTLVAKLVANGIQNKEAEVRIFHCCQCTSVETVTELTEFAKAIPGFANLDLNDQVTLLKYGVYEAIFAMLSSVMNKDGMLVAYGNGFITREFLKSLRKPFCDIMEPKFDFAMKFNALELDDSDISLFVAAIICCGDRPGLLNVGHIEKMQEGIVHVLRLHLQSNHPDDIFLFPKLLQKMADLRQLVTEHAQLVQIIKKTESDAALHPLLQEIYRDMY
The data set is described as follows: Transactivation of human Gal4-fused PPARalpha LBD expressed in HEK293T cells at 30 uM after 12 to 14 hrs by dual-glo luciferase assay. The essentials: as §1

In data set [5] the target is T4, Oxysterols receptor LXR-beta (Homo sapiens) (UniProt P55055).
T4 sequence (whole entry): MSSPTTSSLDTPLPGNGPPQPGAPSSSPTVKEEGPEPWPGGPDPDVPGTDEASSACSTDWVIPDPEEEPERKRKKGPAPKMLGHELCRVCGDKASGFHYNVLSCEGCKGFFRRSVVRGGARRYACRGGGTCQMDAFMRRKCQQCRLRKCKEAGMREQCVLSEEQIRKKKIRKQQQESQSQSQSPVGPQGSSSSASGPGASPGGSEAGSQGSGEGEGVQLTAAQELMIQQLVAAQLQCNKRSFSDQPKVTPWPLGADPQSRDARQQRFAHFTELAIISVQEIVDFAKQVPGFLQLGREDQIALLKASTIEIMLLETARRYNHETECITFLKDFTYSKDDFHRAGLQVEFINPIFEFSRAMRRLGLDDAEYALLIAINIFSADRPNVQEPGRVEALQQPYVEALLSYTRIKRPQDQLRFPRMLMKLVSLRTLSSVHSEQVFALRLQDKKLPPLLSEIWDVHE
The data set is described as follows: Transactivation of human Gal4-fused LXRbeta LBD expressed in HEK293T cells at 30 uM after 12 to 14 hrs by dual-glo luciferase assay. The essentials:
as §1

Data set [6] concerns the target T5, Retinoic acid receptor RXR-gamma (Homo sapiens) (UniProt P48443).
T5 sequence (whole entry): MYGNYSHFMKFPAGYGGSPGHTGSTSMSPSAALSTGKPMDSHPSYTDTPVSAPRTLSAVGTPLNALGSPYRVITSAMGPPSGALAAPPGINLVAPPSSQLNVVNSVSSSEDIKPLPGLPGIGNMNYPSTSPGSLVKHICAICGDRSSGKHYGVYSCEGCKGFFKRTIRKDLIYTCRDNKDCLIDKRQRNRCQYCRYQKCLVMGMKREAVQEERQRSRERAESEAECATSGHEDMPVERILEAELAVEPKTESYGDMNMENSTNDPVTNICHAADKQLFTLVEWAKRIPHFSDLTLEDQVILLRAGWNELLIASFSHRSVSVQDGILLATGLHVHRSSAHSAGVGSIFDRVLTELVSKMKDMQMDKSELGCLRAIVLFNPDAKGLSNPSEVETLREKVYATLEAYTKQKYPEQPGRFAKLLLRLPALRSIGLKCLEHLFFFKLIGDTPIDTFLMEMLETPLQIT
The data set is described as follows: Transactivation of human Gal4-fused RXRgamma LBD expressed in HEK293T cells after 12 to 14 hrs by dual-glo luciferase assay relative to bexarotene.

On to `CC1=C2[C@H](/C=C(\C)C(=O)O)CC[C@@H](C)[C@H]2CC1` [VALERENIC ACID], for which, in data set [1], the outcome was Active. Also, the Activity entry in data set [2] is recorded as “Not Active”. The result in data set [3], in data set [4] and in data set [5] was inactive. This compound returned a fold change (FC) in data set [6] of 4.

Source of the values: ChEMBL document CHEMBL4145619, “Computer-Assisted Discovery of Retinoid X Receptor Modulating Natural Products and Isofunctional Mimetics” (J Med Chem, 2018).
